STAT1 act: STAT1 signaling activation; NIH 3T3 STAT1-luciferase reporter, IFN-gamma, luminescence; 100% = IFN-gamma alone, no compound; hit rate 2.6% among 200,000; activation (% of control), % at 5.5 µM; AID 932;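 active = activation above the screen-wide mean activation plus 3 SD, cut at about 130% in these data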;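 also: raw ratio to IFN-gamma control signal so 100% means no change and 0% no light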
NF-kB expr up: NF-kB expression increase, human neuronal cells | NF-kB reporter expression; active compounds read high | fold change at 12.5 µM | hit rate 1.6% among 190,000; in the data active = fold change above about 3.3
Rad51 HR inh: Rad51 (human) homologous recombination inhibition. Q06609. hRad51 DNA strand exchange, fluorescence dequenching. inhibition, % at 10 µM. hit rate 0.085% among 200,000. AID 1385;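 active = inhibition above 40% at the single screening dose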;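 also: 0% = DMSO control wells and 100% = blanks with heterologous ssDNA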
Target sequence (Q06609 whole entry, looked up): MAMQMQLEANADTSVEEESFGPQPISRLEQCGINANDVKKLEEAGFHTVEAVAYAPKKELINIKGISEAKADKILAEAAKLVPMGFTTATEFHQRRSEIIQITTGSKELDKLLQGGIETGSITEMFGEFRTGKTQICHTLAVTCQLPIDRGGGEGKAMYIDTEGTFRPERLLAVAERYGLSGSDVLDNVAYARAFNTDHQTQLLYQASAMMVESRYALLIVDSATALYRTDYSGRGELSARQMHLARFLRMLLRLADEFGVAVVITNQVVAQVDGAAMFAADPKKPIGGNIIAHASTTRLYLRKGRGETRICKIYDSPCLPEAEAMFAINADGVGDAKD
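material = hRad51 filaments on single-stranded DNA | timing = filaments 15 min 37 °C, then compound 30 min | signal = FRET fluorescence dequenching, excitation 485 nm, emission 520 nm | benchmarks = control wells and blank wells on each plate | evaluation = percent inhibition relative to plate controls and blanks | compound = 10 µM final, single point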
FLuc inhib CS: counter-screen for luciferase assay inhibitors: firefly luciferase inhibition | AID 1006 | P08659 | hit rate 1.5% among 200,000 | inhibition, % at 10 µM | ATPLite firefly luciferase biochemical luminescence, 10 min;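 active = inhibition above about 50% when tested at 10 µM, limit read from the data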
FLuc stim CS: firefly luciferase counter-screen for stimulation assays. ATPlite luciferase biochemical, luminescence, 10 min; 0 = ATP-free wells, 1 = DMSO control. activation factor at 10 µM. 200,000 tested, under 10 active. AID 1027;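 active = luciferase activation factor, scaled between plate controls, of at least 2 with compound at 10 µM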
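System: cell-free luciferase reagent; medium: PBS as buffer for the ATP substrate; doses: test compounds dosed from 2 mM stocks in 100% DMSO; incubation: 10 min, room temperature; measured by: luminescence from luciferase reaction; read-out: luciferase activation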
APP 5'UTR act: activates APP 5'UTR luciferase reporter. SH-SY5Y APP 5'UTR luciferase reporter, luminescence; zero percent = DMSO vehicle wells. activation, % at 2 µM. hit rate 1% among 190,000. AID 1276;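 active = activation above a set limit, based on mean plus 3 SD of controls, cut at about 140% in these data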
* marks the source's active call; other numbers are inactive results; x = no result shown. A selection: hits, their analogues and other compounds. The true share with any hit is near 3.9%.

SMILES	STAT1 act	NF-kB expr up	Rad51 HR inh	FLuc inhib CS	FLuc stim CS	APP 5'UTR act
Cc1ccccc1Nc1nc(N)c2ccccc2n1	108	8.9*	-10	87*	0.1	144*
COc1cc(C(=O)Oc2ccccc2/C=N/NC(=O)c2ccc(C)c(Cl)c2)cc(OC)c1OC	101	0.92	7	-1	1	-50
Cc1cc(C(=O)CSc2nnc3ccccn23)c(C)n1-c1ccccc1	41	0.41	-9	75*	0.3	-20
COc1ccc(/C=C2\SC(=O)N(CCNC(=O)CCS(=O)(=O)c3ccc(C)cc3)C2=O)cc1	131*	2.8	-1	23	0.8	53
Cc1ccc(-c2cc3nc(C)cc(C)n3n2)cc1	134*	5.1*	x	44	0.6	171*
CN(C)c1oc(-c2ccc(Cl)cc2)nc1S(=O)(=O)c1ccccc1	131*	0.97	3	-5	1	-13
O=C(CCc1ccccc1)c1ccc2c(c1)OCCCO2	124	3.1	-1	18	0.8	127
O=C(Nc1ccc2c(c1)CCC2)c1cc(S(=O)(=O)Nc2ccc(F)cc2)c(Cl)cc1Cl	101	0.68	3	5	0.9	-7
O=C(NCc1ccncc1)/C(=C/c1cccc([N+](=O)[O-])c1)NC(=O)c1ccccc1	x	x	4	x	x	x
O=C(Nc1ccc2oc(-c3cccc4ccccc34)nc2c1)c1ncn[nH]1	125	1.5	0	3	1	16
Fc1ccc(Nc2ccc(-c3ccc(F)cc3)nn2)cc1	139*	2.7	4	18	0.8	81
Cc1cc(Cl)c(S(=O)(=O)N2CCN(c3ccccn3)CC2)cc1OCC(=O)NC1CCCCC1	x	x	-20	x	x	x
O=C(Nc1ccccn1)Nc1cccs1	132*	1.4	-8	7	0.9	24
Cc1cccc2nc(CSc3nnnn3-c3ccccc3)cn12	99	1.2	-7	-5	1	-8
O=C(COc1ccc2ccccc2c1)Nc1nc2ccccc2[nH]1	100	1.5	4	-4	1	10
CCc1ccc2c(c1)C(=O)c1ccccc1C2=O	120	3.5*	-6	36	0.6	99
Cn1cc(-c2cc(C(=O)O)on2)cn1	x	x	9	x	x	x
Cc1ccc(Nc2cc(-n3nc(C)cc3C)ncn2)c(C)c1	90	1.3	3	-8	1.1	1
Cc1cc(C(=O)CSc2nnc(-c3ccccc3)n2-c2ccccc2)c(C)n1-c1ncn[nH]1	99	1	-10	-5	1	-5
COc1ccc(-c2csc(N3CCOCC3)n2)cc1OC	128	1.6	-1	15	0.9	26
Cc1ccc(C(=O)Nc2ccc(Br)c(C(F)(F)F)c2)cc1	143*	3.2	0	0	1	108
CCOc1ccc2c(c1)OC(c1ccc(C)cc1)(C(F)(F)F)NC2=O (centres undefined)	105	4.2*	-1	4	1	-95
CCCN1C(=O)/C(=C/c2ccccc2OCc2ccc(C(=O)O)cc2)NC1=S	108	x	x	72*	0.3	-15
O=C(O)c1ccccc1C(=O)NNc1cccc(Cl)n1	116	1.3	-38	0	1	155*
Cc1ccc(C2NC(=O)c3c(sc4c3CCN(C)C4)N2)s1 (centres undefined)	138*	1.2	-16	3	1	10
SMILES	STAT1 act	NF-kB expr up	Rad51 HR inh	FLuc inhib CS	FLuc stim CS	APP 5'UTR act
Fc1ccc(N/N=C/c2ccncc2)c(F)c1	129*	1.7	-6	9	0.9	25
CN1CCN(C(=S)c2ccc(-c3cccc(Cl)c3Cl)o2)CC1	144*	2.6	x	6	0.9	124
Cc1cccc(C)c1NC(=O)CN1C(=O)NC(C)(CCc2ccccc2)C1=O (centres undefined)	87	1	4	-5	1.1	9
Cc1ccccc1-n1ncc2c(SCC(=O)NCc3cccs3)ncnc21	99	1.4	2	-3	1	7
Cc1[nH]c2ccccc2c1C(=O)CSC(=S)N(C)C	130*	1.6	-2	3	1	27
O=C(Nc1ccc2c(c1)OCO2)c1cnn2cccnc12	130*	3.2	9	28	0.7	101
Nc1nnc(SCC(=O)c2ccc3ccccc3c2)s1	119	3.7*	x	17	0.8	21
COC(=O)C(Cc1ccccc1)NC(=O)COc1ccc(C(C)(C)C)cc1 (centres undefined)	101	0.8	7	-4	1	-34
O=C(Nc1ccc(-c2cn3c(n2)SCC3)cc1)c1ccco1	x	x	17	x	x	x
Cc1nonc1C(=O)N/N=C/c1ccncc1	140*	0.9	8	-1	1	15
Cc1ccc(-n2c(C)cc(C(=O)CSc3n[nH]c(N)n3)c2C)cc1	104	1.2	0	26	0.7	5
Cc1ccc2nc(-c3ccc(SCC(=O)Nc4nc(C)cs4)nc3)[nH]c2c1	146*	1.6	-10	28	0.7	149*
Cc1c(NC(=S)NC(=O)c2sc3ccccc3c2Cl)cccc1C(=O)O	121	3	-1	31	0.7	186*
CC1CC1C(=O)OCC(=O)Nc1ccc(N=Nc2ccccc2)cc1 (centres undefined)	148*	5.9*	-1	-6	1.1	143*
COc1ccc(CCNC(=O)CN2C(=O)c3ccccc3S2(=O)=O)cc1	104	x	-9	-5	1	24
Cc1ccc(N/N=C(\C#N)C(=N)N2CCCCC2)cc1	x	x	1	x	x	x
C(=N\c1nc2ccccc2[nH]1)/c1cccs1	105	1.2	-13	71*	0.3	-11
Oc1ccc(Cl)cc1C=Nc1ccc(Br)cc1	97	1.2	x	3	1	-8
CCCC[C@@H]1CN=C(N)N1CC(C)(C)C	x	x	0	x	x	x
C/C(N)=C(/C#N)C(=O)COc1ncnc2ccccc12	105	0.98	1	x	x	6
NNC(=O)c1ccc(OCC2CC(c3ccc(Cl)cc3)=NO2)cc1 (centres undefined)	x	x	-8	x	x	x
Cc1nc2ccccn2c1C(=O)NN=C1C2CC3CC(C2)CC1C3	101	0.93	-89	-5	1	-9
O=c1[nH]c(CSc2nnc3ccccn23)nc2cc(C(F)(F)F)ccc12	104	x	x	-3	1	-10
CC(=O)c1sc(N/N=C\c2ccccc2O)nc1C	101	5.9*	-38	68*	0.3	131
C=CCNC(=S)N/N=C/c1ccc(C)cc1C	99	1.3	11	63*	0.4	27
COc1ccccc1-c1ccc(Nc2cccc(C(F)(F)F)c2)nn1	105	1	3	12	0.9	11
O=C(O)c1c2c(nc3ccc(S(=O)(=O)N4CCC(C(=O)NC5CCCCCC5)CC4)cc13)CCCC2	101	1	-22	-5	1.1	-3
O=C(CCNc1n[nH]c(=O)[nH]c1=O)N/N=C/c1ccc(C(F)(F)F)cc1	105	1.1	8	-4	1	13
Clc1cc(Br)ccc1OCCOCCN1CCOCC1	108	3.6*	-2	-3	1	11

Bioassay records (PubChem BioAssay)
